Laboratory results published in ChEMBL document CHEMBL1949555, “Piperazine-2,3-dicarboxylic acid derivatives as dual antagonists of NMDA and GluK1-containing kainate receptors” (J Med Chem, 2012).

What was measured:
[1] = target: Ionotropic glutamate receptor NMDA 1/2D (Rattus norvegicus, UniProt P35439+Q62645); test: Antagonist activity rat recombinant GluN1/GluN2D receptor expressed in Xenopus laevis oocytes assessed as inhibition of glutamate-induced response by two-electrode voltage-clamp electrophysiology assay; assay type: functional, cell-based, Oocyte; conditions: read-out: Ki(app)
[2] = target: Glutamate receptor ionotropic, kainate 1 (Homo sapiens, UniProt P39086); test: Antagonist activity at human recombinant GluK1 receptor expressed in human HEK293 cells assessed as inhibition of glutamate-stimulated calcium influx by fluorescence assay; assay type: functional, cell-based
Sequence of Glutamate receptor ionotropic, kainate 1 (P39086 whole entry): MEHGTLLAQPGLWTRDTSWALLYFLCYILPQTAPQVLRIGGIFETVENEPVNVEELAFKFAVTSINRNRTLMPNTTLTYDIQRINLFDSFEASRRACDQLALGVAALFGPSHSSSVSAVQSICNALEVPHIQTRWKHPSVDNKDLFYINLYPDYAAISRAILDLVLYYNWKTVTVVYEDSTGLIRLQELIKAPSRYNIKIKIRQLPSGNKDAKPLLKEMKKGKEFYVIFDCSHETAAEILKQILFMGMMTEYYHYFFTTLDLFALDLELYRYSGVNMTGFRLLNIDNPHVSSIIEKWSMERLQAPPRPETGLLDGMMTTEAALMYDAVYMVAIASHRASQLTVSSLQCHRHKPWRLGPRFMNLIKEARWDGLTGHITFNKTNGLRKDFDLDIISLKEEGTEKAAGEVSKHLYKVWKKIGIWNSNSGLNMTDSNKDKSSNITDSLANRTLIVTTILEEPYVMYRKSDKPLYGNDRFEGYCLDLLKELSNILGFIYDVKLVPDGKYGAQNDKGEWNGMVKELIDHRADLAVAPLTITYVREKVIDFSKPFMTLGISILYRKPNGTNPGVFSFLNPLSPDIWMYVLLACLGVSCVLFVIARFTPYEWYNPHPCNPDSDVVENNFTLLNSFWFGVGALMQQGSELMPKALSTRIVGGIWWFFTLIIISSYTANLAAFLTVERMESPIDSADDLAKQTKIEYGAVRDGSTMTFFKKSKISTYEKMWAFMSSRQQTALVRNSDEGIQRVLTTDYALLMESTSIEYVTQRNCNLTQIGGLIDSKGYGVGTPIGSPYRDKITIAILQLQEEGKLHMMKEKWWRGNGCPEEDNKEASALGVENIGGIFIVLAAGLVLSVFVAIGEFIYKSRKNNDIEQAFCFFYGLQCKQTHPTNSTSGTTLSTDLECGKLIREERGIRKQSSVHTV
Outline: (§1)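 HEK293 lines stably expressing homomeric human GluK1(Q) or GluK2(Q), passaged no more than 20 times. Ca2+ influx is read as fluorescence, with concanavalin A present. Test compound is added in a first run, then L-glutamate plus antagonist in a second run (final glutamate 30 μM for GluK1, 10 μM for GluK2). IC50 values are converted to KB. Means ± s.e.m.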

[3] = target: Glutamate NMDA receptor; Grin1/Grin2a (Rattus norvegicus, UniProt P35439+Q00959); test: Antagonist activity at rat recombinant GluN1/GluN2A receptor expressed in Xenopus laevis oocytes assessed as inhibition of glutamate-induced response by two-electrode voltage-clamp electrophysiology assay; assay type: functional, cell-based, Oocyte; conditions: read-out: Ki(app)
Rattus norvegicus [4] = species: Rattus norvegicus; test: Selectivity ratio of Ki(app) for rat recombinant GluN1/GluN2A receptor to Ki(app) for rat recombinant GluN1/GluN2D receptor
[5] = target: Glutamate receptor ionotropic, kainate 2 (Homo sapiens, UniProt Q13002); test: Antagonist activity at human recombinant GluK2 receptor expressed in human HEK293 cells assessed as inhibition of glutamate-stimulated calcium influx by fluorescence assay; assay type: functional, cell-based; outline: as §1
Sequence of Glutamate receptor ionotropic, kainate 2 (Q13002 whole entry): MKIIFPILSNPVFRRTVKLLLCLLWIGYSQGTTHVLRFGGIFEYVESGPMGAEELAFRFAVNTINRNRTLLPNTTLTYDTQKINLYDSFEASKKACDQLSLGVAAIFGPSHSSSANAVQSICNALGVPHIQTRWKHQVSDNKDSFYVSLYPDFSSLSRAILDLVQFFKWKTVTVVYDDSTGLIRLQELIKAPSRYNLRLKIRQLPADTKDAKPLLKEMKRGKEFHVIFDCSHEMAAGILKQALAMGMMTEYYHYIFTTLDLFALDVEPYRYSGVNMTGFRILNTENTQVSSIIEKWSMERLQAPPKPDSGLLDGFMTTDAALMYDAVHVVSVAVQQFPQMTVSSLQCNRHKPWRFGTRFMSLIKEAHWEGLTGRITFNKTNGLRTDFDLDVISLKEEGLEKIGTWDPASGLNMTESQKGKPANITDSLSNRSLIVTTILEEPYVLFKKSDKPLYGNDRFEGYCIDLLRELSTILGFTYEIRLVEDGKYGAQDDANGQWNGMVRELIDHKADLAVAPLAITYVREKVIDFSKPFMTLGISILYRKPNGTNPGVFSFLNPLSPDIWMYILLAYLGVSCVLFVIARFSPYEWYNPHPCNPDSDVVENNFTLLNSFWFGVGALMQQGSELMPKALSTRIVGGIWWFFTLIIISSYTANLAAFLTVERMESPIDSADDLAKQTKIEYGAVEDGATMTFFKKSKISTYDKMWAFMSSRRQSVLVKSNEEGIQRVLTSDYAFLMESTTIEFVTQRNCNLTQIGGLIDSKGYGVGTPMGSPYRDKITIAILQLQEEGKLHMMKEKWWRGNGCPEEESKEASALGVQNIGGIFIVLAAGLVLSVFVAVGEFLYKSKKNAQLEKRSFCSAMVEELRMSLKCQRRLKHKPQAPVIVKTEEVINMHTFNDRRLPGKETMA

[6] = target: Glutamate NMDA receptor; Grin1/Grin2c (Rattus norvegicus, UniProt P35439+Q00961); test: Antagonist activity rat recombinant GluN1/GluN2C receptor expressed in Xenopus laevis oocytes assessed as inhibition of glutamate-induced response by two-electrode voltage-clamp electrophysiology assay; assay type: functional, cell-based, Oocyte; conditions: read-out: Ki(app)
Outline: (§2)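 Two-electrode voltage clamp of oocytes expressing rat GluN1a with the given GluN2 subunit, held at −60 mV in buffer of 116 mM NaCl, 2 mM KCl, 0.3 mM BaCl2, 5 mM HEPES, pH 7.4. Response is the steady plateau to bath-applied 10 μM L-glutamate plus 10 μM glycine. IC50 converted to apparent Ki via Ki = IC50/(1 + [agonist]/EC50). Means ± s.e.m.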

Rattus norvegicus [7] = species: Rattus norvegicus; test: Selectivity ratio of Ki(app) for rat recombinant GluN1/GluN2C receptor to Ki(app) for rat recombinant GluN1/GluN2D receptor
Outline: (§3)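 Rat GluN1a is co-expressed with GluN2A, 2B, 2C or 2D in Xenopus oocytes and recorded by two-electrode voltage clamp at −60 mV. Buffer is 116 mM NaCl, 2 mM KCl, 0.3 mM BaCl2, 5 mM HEPES, pH 7.4. The plateau response to bath-applied 10 μM L-glutamate plus 10 μM glycine is measured. Apparent Ki is IC50/(1+[agonist]/EC50).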

[8] = system: Kainate receptors (Rattus norvegicus); test: Displacement of [3H]-Kainate from native kainate receptors in rat brain homogenate; conditions: concentration not given here
Rattus norvegicus [9] = species: Rattus norvegicus; test: Selectivity ratio of Ki(app) for rat recombinant GluN1/GluN2B receptor to Ki(app) for rat recombinant GluN1/GluN2D receptor; outline: as §3
[10] = target: Glutamate NMDA receptor; Grin1/Grin2b (Rattus norvegicus, UniProt P35439+Q00960); test: Antagonist activity rat recombinant GluN1/GluN2B receptor expressed in Xenopus laevis oocytes assessed as inhibition of glutamate-induced response by two-electrode voltage-clamp electrophysiology assay; assay type: functional, cell-based, Oocyte; conditions: read-out: Ki(app); outline: as §2
[11] = Selectivity ratio of Kb for human recombinant GluK1 receptor to Ki(app) for rat recombinant GluN1/GluN2D receptor
[12] = Solubility of the compound in water at >100 uM; assay type: physicochemical; conditions: buffer
[13] = target: Glutamate NMDA receptor; Grin1/Grin2a (Rattus norvegicus) (UniProt P35439+Q00959); test: Antagonist activity at rat recombinant GluN1/GluN2A receptor expressed in Xenopus laevis oocytes assessed as inhibition of glutamate-induced response at 100 uM by two-electrode voltage-clamp electrophysiology assay; assay type: functional, cell-based; conditions: Oocyte
Outline: (§4)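 Rat GluN1a co-expressed with GluN2A, 2B, 2C or 2D in Xenopus oocytes. Two-electrode voltage clamp at −60 mV in buffer of 116 mM NaCl, 2 mM KCl, 0.3 mM BaCl2, 5 mM HEPES, pH 7.4. Response is the steady plateau evoked by bath-applied 10 μM L-glutamate plus 10 μM glycine. Read-out is percent antagonism by 100 μM test compound.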

[14] = target: Ionotropic glutamate receptor NMDA 1/2D (Rattus norvegicus) (UniProt P35439+Q62645); test: Antagonist activity rat recombinant GluN1/GluN2D receptor expressed in Xenopus laevis oocytes assessed as inhibition of glutamate-induced response at 100 uM by two-electrode voltage-clamp electrophysiology assay; assay type: functional, cell-based; conditions: Oocyte; outline: as §4
[15] = target: Glutamate NMDA receptor; Grin1/Grin2b (Rattus norvegicus) (UniProt P35439+Q00960); test: Antagonist activity rat recombinant GluN1/GluN2B receptor expressed in Xenopus laevis oocytes assessed as inhibition of glutamate-induced response at 100 uM by two-electrode voltage-clamp electrophysiology assay; assay type: functional, cell-based; conditions: Oocyte; outline: as §4
[16] = target: Glutamate NMDA receptor; Grin1/Grin2c (Rattus norvegicus) (UniProt P35439+Q00961); test: Antagonist activity rat recombinant GluN1/GluN2C receptor expressed in Xenopus laevis oocytes assessed as inhibition of glutamate-induced response at 100 uM by two-electrode voltage-clamp electrophysiology assay; assay type: functional, cell-based; conditions: Oocyte; outline: as §4

SMILES	Ki [1] [µM]	Kb [2] [µM]	Ki [3] [µM]	Kb [5] [µM]	Ki [6] [µM]	Ki [10] [µM]	further results
O=C(O)[C@H]1NCCN(S(=O)(=O)c2ccc(-c3ccccc3)cc2)[C@H]1C(=O)O	10.9	> 100	–	–	–	–	–
O=C(O)[C@H]1NCCN(C(=O)c2ccc3ccc4ccccc4c3c2)[C@H]1C(=O)O	2.4	14.2	22	> 100	5.2	17.2	Ratio Ki(app) (Rattus norvegicus [4]): 10; Ratio Ki(app) (Rattus norvegicus [7]): 2; inhibition [8]: 10%; Ratio Ki(app) (Rattus norvegicus [9]): 7
O=C(O)[C@H]1NCCN(C(=O)c2ccc3c(c2)CCc2cc(Br)ccc2-3)[C@H]1C(=O)O	1	11.5	–	–	–	–	–
O=C(O)[C@H]1NCCN(C(=O)c2ccc3c(ccc4cc(Br)ccc43)c2)[C@H]1C(=O)O	0.15	8	–	> 100	–	–	–
O=C(O)[C@H]1NCCN(Cc2ccc3c(ccc4ccccc43)c2)[C@H]1C(=O)O	3.2	39	–	–	–	–	–
O=C(O)[C@@H]1[C@H](C(=O)O)NCCN1C(=O)c1ccc2c(ccc3ccccc32)c1	0.09	3	0.21	> 100	0.07	0.22	Ratio [11]: 30
O=C(O)[C@H]1NCCN(C(=O)c2ccc3c(c2)CCc2ccccc2-3)[C@H]1C(=O)O	0.57	14.1	–	> 100	–	–	–
O=C(O)[C@H]1NCCN(C(=O)c2ccc(-c3ccccc3)cc2)[C@H]1C(=O)O	4.3	9.8	–	> 100	–	–	–
O=C(O)[C@H]1NCCN(C(=O)c2ccc3ccccc3c2)[C@H]1C(=O)O	–	45.6	–	–	–	–	–
O=C(O)C1NCCN(C(=O)c2ccc3c(ccc4ccccc43)c2)C1C(=O)O (racemic) [listing 1 of 2 here]	0.13	–	0.55	–	0.1	0.31	–
O=C(O)[C@@H]1NCCN(C(=O)c2ccc3c(ccc4ccccc43)c2)[C@H]1C(=O)O (racemic)	6	59.2	–	–	–	–	–
O=C(O)C1NCCN(C(=O)c2ccc3c(ccc4ccccc43)c2)C1C(=O)O (racemic) [listing 2 of 2 here]	–	7.5	–	> 100	–	–	–
O=C(O)[C@H]1NCCN(C(=O)c2ccc3cc(F)ccc3c2)[C@H]1C(=O)O (relative stereo)	5.1	52.9	7.4	–	3.6	12.3	–
O=C(O)[C@H]1NCCN(C(=O)c2ccc3cc(Br)ccc3c2)[C@H]1C(=O)O (relative stereo)	2.2	16.2	4.1	–	2.1	2.7	–
O=C(O)[C@H]1NCCN(C(=O)c2ccc3cc(I)ccc3c2)[C@H]1C(=O)O (relative stereo)	1.6	7.5	3	> 100	1.8	1.3	–
O=C(O)[C@H]1NCCN(C(=O)c2ccc3cc(-c4ccccc4)ccc3c2)[C@H]1C(=O)O (relative stereo)	2.4	5.8	> 100	> 100	5.1	> 100	solubility [12]: Insoluble
O=C(O)[C@H]1NCCN(C(=O)CCc2ccc3ccccc3c2)[C@H]1C(=O)O (relative stereo)	2.7	67.8	5.1	–	4.1	2.3	–
O=C(O)c1ccc2cc(C(=O)N3CCN[C@H](C(=O)O)[C@@H]3C(=O)O)ccc2c1 (relative stereo)	> 100	59.7	> 100	–	> 100	> 100	inhibition [13]: < 5%; inhibition [14]: < 5%; inhibition [15]: < 5%; inhibition [16]: < 5%
O=C(O)c1ccc(-c2ccc(C(=O)N3CCN[C@H](C(=O)O)[C@@H]3C(=O)O)cc2)cc1 (relative stereo)	–	51.5	–	–	> 100	> 100	solubility [12]: Insoluble; inhibition [15]: < 15%; inhibition [16]: < 15%
O=C(O)[C@H]1NCCN(C(=O)c2ccc(C#Cc3ccccc3)cc2)[C@H]1C(=O)O (relative stereo)	10.5	–	138	> 100	21.4	24.1	–
O=C(O)[C@H]1NCCN(C(=O)c2ccc(/N=N/c3ccccc3)cc2)[C@H]1C(=O)O (relative stereo)	10.8	–	99.3	> 100	28	12.9	–
O=C(O)[C@H]1NCCN(C(=O)c2ccc(CCc3ccccc3)cc2)[C@H]1C(=O)O (relative stereo)	> 100	16.7	> 100	–	> 100	> 100	inhibition [13]: 11.5%; inhibition [14]: 10.2%; inhibition [15]: > 5%; inhibition [16]: 29.1%
O=C(O)[C@H]1NCCN(C(=O)c2ccc3cc(Cl)c4ccccc4c3c2)[C@H]1C(=O)O (relative stereo)	1.7	21.8	7.2	–	3.2	15.2	–
O=C(O)[C@H]1NCCN(C(=O)c2ccc3cc(Br)c4ccccc4c3c2)[C@H]1C(=O)O (relative stereo)	1.2	12.8	11.5	> 100	2.8	8	Ratio Ki(app) (Rattus norvegicus [4]): 10; Ratio Ki(app) (Rattus norvegicus [7]): 2; inhibition [8]: 10%; Ratio Ki(app) (Rattus norvegicus [9]): 7; Ratio [11]: 9
O=C(O)[C@H]1NCCN(C(=O)c2ccc3cc4ccccc4cc3c2)[C@H]1C(=O)O (relative stereo)	2.5	14.4	10.5	> 100	3.4	5.2	–
O=C(O)C1NCCN(C(=O)c2ccc3c(ccc4ccccc43)c2)C1C(=O)O (single isomer, unassigned; (+))	–	82	–	–	–	–	–
